In one assay the target is Cholinesterase (Equus caballus, UniProt P81908). The assay can be described thus: Inhibition of equine serum BChE using butyrylthiocholine iodide as substrate preincubated for 20mins before the addition of substrate by Ellman's method. Particulars: for Ki: read-out: Ki. (DTNB colorimetry detects thiols as they appear.)
Assay [1] can be described thus: Cytotoxic activity against mouse NIH/3T3 cells by SRB assay. The following applies: NIH3T3. Type of assay: cell-based. The gist of the method: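 Mouse embryonic fibroblasts grown as monolayers in RPMI 1640 with 10% heat-inactivated FBS and penicillin/streptomycin at 37 °C under 5% CO2. Cytotoxicity read by photometric sulforhodamine-B microculture colorimetric assay, reported as IC50.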
Background: Sulforhodamine B stains cellular protein and so reports cell mass.

Another assay concerns the target Acetylcholinesterase (Electrophorus electricus, UniProt O42275). The assay can be described thus: Inhibition of Electrophorus electricus AChE using acetylthiocholine iodide as substrate preincubated for 20mins before the addition of substrate by Ellman's method. Particulars: for Ki: read-out: Ki.
Assay [2] addresses Cholinesterase (Equus caballus) (UniProt P81908). Kind of assay: Inhibition of equine serum BChE at 40 uM using butyrylthiocholine iodide as substrate preincubated for 20mins before the addition of substrate by Ellman's method. The gist of the method: (§1)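 Ellman assay: enzyme in Tris-HCl pH 8.0 with NaN3, plus DTNB (3 mM stock with NaCl and MgCl2), was preincubated with compound at 30 °C for 20 min. Thiocholine substrate was then added and absorbance at 415 nm recorded at 30 °C for 30 min at 1-min intervals, in triplicate. Residual DMSO below 0.5%.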

Assay [3] concerns the target Acetylcholinesterase (Electrophorus electricus) (UniProt O42275). Kind of assay: Mixed type inhibition of Electrophorus electricus AChE by Lineweaver-Burk plot analysis. The essentials: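 Ellman kinetics at 30 °C in pH 8.0 Tris-HCl with DTNB. Enzyme plus inhibitor (3 concentrations and a water blank) was preincubated for 20 min, then ATChI was added at 0.9375, 0.625, 0.325 or 0.1875 mM. A415 was read every minute for 30 min, in triplicate. Mode, Ki and Ki' came from Lineweaver-Burk, Dixon and Cornish-Bowden plots.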

Assay [4] shares this target. Particulars: 40 uM.
Assay [5] has as its system Candida antarctica. The assay can be described thus: Inhibition of Candida antarctica lipase at 40 uM using 4-NA as substrate preincubated for 20 mins before the addition of substrate. The essentials: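 Candida antarctica lipase (stock 2.003 U/ml) in 50 mM Tris-HCl pH 8.0, preincubated with compound at 37 °C for 20 min. Reaction started with 4-NA; absorbance at 415 nm followed at 37 °C for 10 min at 1 min intervals. Relative inhibition taken as the ratio of linear-range slopes, compound over blank.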

The target in assay [6] is Carbonic anhydrase 2 (Bos taurus) (UniProt P00921). Kind of assay: Inhibition of bovine erythrocte carbonic anhydrase 2 at 40 uM.
Chain of Carbonic anhydrase 2 (Bos taurus) (P00921 2-260 limits assumed): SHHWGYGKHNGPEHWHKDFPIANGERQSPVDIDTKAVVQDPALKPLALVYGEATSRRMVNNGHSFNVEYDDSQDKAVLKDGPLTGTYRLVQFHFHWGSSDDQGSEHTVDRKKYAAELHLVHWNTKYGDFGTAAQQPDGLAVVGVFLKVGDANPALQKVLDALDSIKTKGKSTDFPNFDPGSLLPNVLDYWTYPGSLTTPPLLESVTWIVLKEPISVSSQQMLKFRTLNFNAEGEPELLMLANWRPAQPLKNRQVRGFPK
In assay [7] the test system is Candida antarctica. The assay can be described thus: Inhibition of Candida antarctica lipase at 3 uM using 4-NA as substrate preincubated for 20 mins before the addition of substrate. The essentials:
(§2)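 Candida antarctica lipase in 50 mM Tris-HCl pH 8.0 was preincubated with compound at 37 °C for 20 min. Reaction started with 4-NA ([…] as added). Absorbance at 415 nm was read kinetically at 37 °C for 10 min at 1-min intervals. Relative inhibition was taken as the ratio of linear-range slopes, compound over blank.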

For assay [8], the target named is Acetylcholinesterase (Electrophorus electricus) (UniProt O42275). Kind of assay: Inhibition of Electrophorus electricus AChE at 3 uM using acetylthiocholine iodide as substrate preincubated for 20mins before the addition of substrate by Ellman's method. The essentials:
as §1

For assay [9], the target named is Cholinesterase (Equus caballus) (UniProt P81908). Kind of assay: Inhibition of equine serum BChE at 3 uM using butyrylthiocholine iodide as substrate preincubated for 20mins before the addition of substrate by Ellman's method. The gist of the method: as §1
Chain of Cholinesterase (Equus caballus) (P81908 whole entry): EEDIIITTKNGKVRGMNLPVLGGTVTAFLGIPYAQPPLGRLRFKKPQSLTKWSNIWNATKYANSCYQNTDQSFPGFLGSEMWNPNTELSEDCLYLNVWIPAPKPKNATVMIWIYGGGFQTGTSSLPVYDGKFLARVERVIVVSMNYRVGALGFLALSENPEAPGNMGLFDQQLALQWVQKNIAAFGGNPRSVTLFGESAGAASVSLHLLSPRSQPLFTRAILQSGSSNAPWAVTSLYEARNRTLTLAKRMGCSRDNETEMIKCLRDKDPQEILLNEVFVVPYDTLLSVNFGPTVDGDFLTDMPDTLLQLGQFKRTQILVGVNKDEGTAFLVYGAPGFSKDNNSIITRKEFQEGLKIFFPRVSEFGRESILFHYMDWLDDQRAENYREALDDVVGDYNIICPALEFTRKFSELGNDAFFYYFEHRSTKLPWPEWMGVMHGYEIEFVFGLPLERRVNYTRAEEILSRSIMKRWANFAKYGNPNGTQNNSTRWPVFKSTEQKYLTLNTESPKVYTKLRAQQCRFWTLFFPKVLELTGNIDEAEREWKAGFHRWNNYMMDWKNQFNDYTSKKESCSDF
Assay [10] concerns the target Carbonic anhydrase 2 (Bos taurus) (UniProt P00921). Kind of assay: Inhibition of bovine erythrocte carbonic anhydrase 2 at 3 uM.
Assay [11] deals with Acetylcholinesterase (Electrophorus electricus) (UniProt O42275). The following applies: 10 uM.
Chain of Acetylcholinesterase (Electrophorus electricus) (O42275 24-633 limits assumed): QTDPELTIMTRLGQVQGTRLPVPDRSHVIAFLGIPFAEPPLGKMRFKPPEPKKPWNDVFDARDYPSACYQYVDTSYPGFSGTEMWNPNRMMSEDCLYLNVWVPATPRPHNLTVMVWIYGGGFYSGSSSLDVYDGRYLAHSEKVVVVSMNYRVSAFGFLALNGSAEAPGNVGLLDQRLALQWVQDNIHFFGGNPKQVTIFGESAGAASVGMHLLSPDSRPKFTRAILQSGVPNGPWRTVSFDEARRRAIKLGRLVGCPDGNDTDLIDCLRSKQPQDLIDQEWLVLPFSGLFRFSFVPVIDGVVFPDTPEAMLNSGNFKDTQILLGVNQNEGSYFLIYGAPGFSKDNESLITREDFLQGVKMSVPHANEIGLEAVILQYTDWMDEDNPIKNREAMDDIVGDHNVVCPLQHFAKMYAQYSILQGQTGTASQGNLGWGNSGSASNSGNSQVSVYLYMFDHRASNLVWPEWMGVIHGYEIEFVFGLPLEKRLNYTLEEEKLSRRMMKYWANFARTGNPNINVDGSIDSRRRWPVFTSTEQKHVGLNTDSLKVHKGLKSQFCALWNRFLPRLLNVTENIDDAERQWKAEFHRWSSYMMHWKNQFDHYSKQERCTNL
In assay [12] the test system is Candida antarctica. Kind of assay: Inhibition of Candida antarctica lipase at 10 uM using 4-NA as substrate preincubated for 20 mins before the addition of substrate. The gist of the method:
as §2

The target of assay [13] is Cholinesterase (Equus caballus) (UniProt P81908). The assay can be described thus: Inhibition of equine serum BChE at 10 uM using butyrylthiocholine iodide as substrate preincubated for 20mins before the addition of substrate by Ellman's method. The gist of the method: as §1
Assay [14] deals with Carbonic anhydrase 2 (Bos taurus) (UniProt P00921). Kind of assay: Inhibition of bovine erythrocte carbonic anhydrase 2 at 10 uM.
The target is the same in assay [15]. Kind of assay: Inhibition of bovine erythrocte carbonic anhydrase 2 at 5 uM.
The subject of assay [16] is Candida antarctica. The assay can be described thus: Inhibition of Candida antarctica lipase at 5 uM using 4-NA as substrate preincubated for 20 mins before the addition of substrate. The essentials: as §2
In assay [17] the target is Acetylcholinesterase (Electrophorus electricus) (UniProt O42275). The assay can be described thus: Inhibition of Electrophorus electricus AChE at 5 uM using acetylthiocholine iodide as substrate preincubated for 20mins before the addition of substrate by Ellman's method. The gist of the method:
as §1

For assay [18], the target named is Cholinesterase (Equus caballus) (UniProt P81908). The assay can be described thus: Inhibition of equine serum BChE at 5 uM using butyrylthiocholine iodide as substrate preincubated for 20mins before the addition of substrate by Ellman's method. The essentials:
as §1

For assay [19] the target is unchanged. The assay can be described thus: Mixed type inhibition of equine serum BChE by Lineweaver-Burk plot analysis.

Chain of Acetylcholinesterase (O42275 whole entry): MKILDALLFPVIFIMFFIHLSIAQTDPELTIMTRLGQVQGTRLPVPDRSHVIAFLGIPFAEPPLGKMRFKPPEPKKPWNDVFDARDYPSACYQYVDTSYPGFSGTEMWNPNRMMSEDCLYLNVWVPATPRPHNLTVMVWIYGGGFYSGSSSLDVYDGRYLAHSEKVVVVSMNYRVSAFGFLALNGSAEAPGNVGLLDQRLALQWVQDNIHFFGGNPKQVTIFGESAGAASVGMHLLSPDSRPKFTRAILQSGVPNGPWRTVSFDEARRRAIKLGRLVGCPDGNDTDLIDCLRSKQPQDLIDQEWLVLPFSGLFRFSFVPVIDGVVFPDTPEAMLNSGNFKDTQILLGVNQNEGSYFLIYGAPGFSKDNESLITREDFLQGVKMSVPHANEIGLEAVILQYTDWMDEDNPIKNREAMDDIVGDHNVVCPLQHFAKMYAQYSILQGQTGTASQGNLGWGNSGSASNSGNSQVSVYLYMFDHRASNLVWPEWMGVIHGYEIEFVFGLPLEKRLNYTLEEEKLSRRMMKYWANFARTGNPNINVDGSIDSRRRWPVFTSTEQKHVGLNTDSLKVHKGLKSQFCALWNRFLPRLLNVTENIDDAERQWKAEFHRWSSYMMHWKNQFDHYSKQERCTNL
Chain of Cholinesterase (P81908 whole entry): as the sequence (P81908 whole entry) above

As for `CC1(C)CC[C@]2(C(=O)O)CC[C@]3(C)C(=CC[C@@H]4[C@@]5(C)C[C@@H](O)[C@H](O)C(C)(C)[C@@H]5CC[C@]43C)[C@@H]2C1` [MASLINIC ACID], the Ki on Cholinesterase and on Acetylcholinesterase was over 100 µM each time. Inhibition in assay [1] was half-maximal at 16.6 µM (IC50).
In the case of `CC1(C)CC[C@]2(C(=O)OCCCBr)CC[C@]3(C)C(=CC[C@@H]4[C@@]5(C)C[C@@H](O)[C@H](O)C(C)(C)[C@@H]5CC[C@]43C)[C@@H]2C1`, the Ki (usually the dissociation constant of the complex between target and ligand, obtained from inhibition or displacement) on Cholinesterase is over 80 µM; at Acetylcholinesterase, 34.9 µM. For the same molecule, the inhibition (usually how much of the control response was suppressed) in [2] was 16%; in [4], 39%; in the assay with Candida antarctica [5], 18%; in assay [6] it was 1%. The Kiuc in assay [3] was found to be 24.4 µM. Further, the IC50 (commonly the concentration at which inhibition is half-maximal) at Acetylcholinesterase came out at 31.2 µM.
With `CCCOC(=O)[C@]12CCC(C)(C)C[C@H]1C1=CC[C@@H]3[C@@]4(C)C[C@@H](O)[C@H](O)C(C)(C)[C@@H]4CC[C@@]3(C)[C@]1(C)CC2`, the Ki on Cholinesterase is over 6 µM; at Acetylcholinesterase, 16.9 µM. Further, the Kiuc in assay [3] came to 15.4 µM. In addition, the inhibition is 0% in the assay with Candida antarctica [7], 56% in [8], 0% in assay [9] and 0% in assay [10]. Further, half-maximal inhibition at Acetylcholinesterase (IC50) required 8.76 µM.
On to `CC1(C)CC[C@]2(C(=O)OCCCI)CC[C@]3(C)C(=CC[C@@H]4[C@@]5(C)C[C@@H](O)[C@H](O)C(C)(C)[C@@H]5CC[C@]43C)[C@@H]2C1`, for which the Ki on Cholinesterase is over 20 µM; on Acetylcholinesterase it was 6.01 µM. Besides, the inhibition in assay [11] amounted to 51%; in the assay with Candida antarctica [12] it was 0%; in assay [13] it was 0%; in assay [14], 6%. Further, in [3], the Kiuc amounted to 13.4 µM. On Acetylcholinesterase, this molecule yielded an IC50 of 10.3 µM.
As for `CC1(C)CC[C@]2(C(=O)OCC3CCCCC3)CC[C@]3(C)C(=CC[C@@H]4[C@@]5(C)C[C@@H](O)[C@H](O)C(C)(C)[C@@H]5CC[C@]43C)[C@@H]2C1`, the Ki at Cholinesterase is over 14 µM. Moreover, the Kiuc in assay [3] amounted to 2.67 µM. Besides, at Acetylcholinesterase, the IC50 was 3.87 µM and the Ki was 10 µM.
Turning to `CC1(C)CC[C@]2(C(=O)OCCCCCl)CC[C@]3(C)C(=CC[C@@H]4[C@@]5(C)C[C@@H](O)[C@H](O)C(C)(C)[C@@H]5CC[C@]43C)[C@@H]2C1`, the inhibition in assay [15] was 0%; with Candida antarctica [16], 0%; in assay [17] it was 79%; in assay [18], 0%. The values for the Ki on Cholinesterase and on Acetylcholinesterase were over 10 µM and 1.68 µM, respectively. This molecule came in with an IC50 on Acetylcholinesterase of 10.5 µM.
With `CC1(C)CC[C@]2(C(=O)OCCC#CCl)CC[C@]3(C)C(=CC[C@@H]4[C@@]5(C)C[C@@H](O)[C@H](O)C(C)(C)[C@@H]5CC[C@]43C)[C@@H]2C1`, on Cholinesterase, the Ki is over 6 µM. The molecule also displayed a Kiuc in [3] of 14.8 µM. For the same molecule, on Acetylcholinesterase, it took 6.57 µM to reach half-maximal inhibition (IC50) and the Ki amounted to 5.71 µM.
As to `CCCCCCOC(=O)[C@]12CCC(C)(C)C[C@H]1C1=CC[C@@H]3[C@@]4(C)C[C@@H](O)[C@H](O)C(C)(C)[C@@H]4CC[C@@]3(C)[C@]1(C)CC2`, the Ki is over 6 µM on Cholinesterase and 4.78 µM on Acetylcholinesterase. Besides, in assay [3], the Kiuc worked out at 5.11 µM. In addition, the inhibition in the assay with Candida antarctica [7] stood at 0%; in assay [8] it was 62%; in assay [9], 0%; in assay [10] it was 0%. The IC50 against Acetylcholinesterase stood at 4.38 µM.
Regarding `CC1(C)CC[C@]2(C(=O)OC/C=C\CCl)CC[C@]3(C)C(=CC[C@@H]4[C@@]5(C)C[C@@H](O)[C@H](O)C(C)(C)[C@@H]5CC[C@]43C)[C@@H]2C1`, the Ki was over 80 µM on Cholinesterase and 22.5 µM at Acetylcholinesterase. The inhibition in assay [2] amounted to 7%; in assay [4], 79%; with Candida antarctica [5], 0%; in [6], 1%. The molecule also yielded a Kiuc in [3] of 9.38 µM. This molecule also gave an IC50 against Acetylcholinesterase of 17.6 µM.
With `C#CCCOC(=O)[C@]12CCC(C)(C)C[C@H]1C1=CC[C@@H]3[C@@]4(C)C[C@@H](O)[C@H](O)C(C)(C)[C@@H]4CC[C@@]3(C)[C@]1(C)CC2`, the inhibition constant (Ki) on Cholinesterase was over 20 µM; at Acetylcholinesterase, 6.76 µM. For the same molecule, in [3], the Kiuc stood at 32.5 µM. Further, the midpoint of inhibition at Acetylcholinesterase, the IC50, lay at 11.7 µM.
For the molecule `CC1(C)CC[C@]2(C(=O)OCc3ccc(Cl)cc3Cl)CC[C@]3(C)C(=CC[C@@H]4[C@@]5(C)C[C@@H](O)[C@H](O)C(C)(C)[C@@H]5CC[C@]43C)[C@@H]2C1`, the Ki on Cholinesterase was over 6 µM; on Acetylcholinesterase it was 2.03 µM. The molecule also had a Kiuc in [3] of 9.24 µM. Moreover, the inhibition with Candida antarctica [7] was found to be 0%; in assay [8], 43%; in assay [9], 0%; in assay [10], 0%. Moreover, the IC50 in assay [1] stood at 17.3 µM; against Acetylcholinesterase it was 4.63 µM.
For `CC1(C)CC[C@]2(C(=O)OCCCO)CC[C@]3(C)C(=CC[C@@H]4[C@@]5(C)C[C@@H](O)[C@H](O)C(C)(C)[C@@H]5CC[C@]43C)[C@@H]2C1`, at Cholinesterase, the Ki is over 10 µM. In assay [3], this molecule showed a Kiuc of 13.7 µM. Also, on Acetylcholinesterase, 13.8 µM corresponded to half-maximal inhibition (IC50) and the Ki is 20.1 µM.
`CC1(C)CC[C@]2(C(=O)O)CC[C@]3(C)C(=CC[C@@H]4[C@@]5(C)C[C@H](O)[C@H](O)C(C)(C)[C@@H]5CC[C@]43C)[C@@H]2C1` [AUGUSTIC ACID]: at Cholinesterase, half-maximal inhibition (IC50) required 16.6 µM and the Ki came out at 35.6 µM. Besides, the Ki on Acetylcholinesterase is over 30 µM. This molecule came in with a Kiuc in assay [19] of 10.6 µM.

Source of the values: ChEMBL document CHEMBL3779826, “Converting maslinic acid into an effective inhibitor of acylcholinesterases” (Eur J Med Chem, 2015).
